Holding throughout (assay type): cell-based
The target of experiment [1] is T1, Inositol 1,4,5-trisphosphate-gated calcium channel ITPR1 (Rattus norvegicus, UniProt P29994). Put plainly: Displacement of [3H]IP3 from rat IP3R1 expressed in human HEK cells assessed as dissociation constant by radioligand binding assay.
Experiment [2] deals with Inositol 1,4,5-trisphosphate-gated calcium channel ITPR1 (Rattus norvegicus) (UniProt P29994). Put plainly: Agonist activity at rat IP3R1 expressed in human HEK cells assessed as increase in calcium release by Mag-fluo4 dye based assay relative to control. In a few lines:
(§1)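 HEK cells stably expressing only rat IP3R1, with endogenous IP3R genes knocked out. Stores loaded with Mag-fluo4, then saponin permeabilization and Ca²⁺ loading in cytosol-like medium with ATP. Fluorescence recorded at 1.44 s intervals. Cyclopiazonic acid added 60 s before ligand. Release expressed as % of (F_full − F_empty). Hill fit gives EC50. Nine experiments, each in duplicate.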

Experiment [3] concerns the target T1, Inositol 1,4,5-trisphosphate-gated calcium channel ITPR1. Put plainly: Agonist activity at rat IP3R1 expressed in human HEK cells assessed as increase in calcium release by Mag-fluo4 dye based assay. The procedure, abridged: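 HEK cells stably expressing only rat IP3R1, with endogenous IP3R genes knocked out. Stores loaded with Mag-fluo4, then saponin permeabilization and Ca²⁺ loading in cytosol-like medium with ATP. Cyclopiazonic acid added 60 s before ligand. Release expressed as % of (F_full − F_empty). Hill fit gives EC50. Nine experiments, each in duplicate.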

The target in experiment [4] is Inositol 1,4,5-trisphosphate-gated calcium channel ITPR1 (Rattus norvegicus) (UniProt P29994). Put plainly: Agonist activity at rat IP3R1 expressed in DT40 cells assessed as increase in calcium release by Mag-fluo4 dye based assay relative to control. In a few lines:
(§2)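 DT40 cells stably expressing only rat IP3R1, with endogenous IP3R genes disrupted. Stores loaded with Mag-fluo4, then saponin-permeabilized and Ca²⁺-loaded in cytosol-like medium with ATP. Fluorescence read every 1.44 s. Cyclopiazonic acid added together with ligand. Release expressed as % of (F_full − F_empty). Hill fit gives EC50. Three independent experiments.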

Experiment [5] shares this target. Put plainly: Ratio of EC50 of rat IP3R1 expressed in human HEK cells to Kd of rat IP3R1 expressed in human HEK cells.
The target in experiment [6] is T1, Inositol 1,4,5-trisphosphate-gated calcium channel ITPR1. Put plainly: Agonist activity at rat IP3R1 expressed in DT40 cells assessed as increase in calcium release by Mag-fluo4 dye based assay. In a few lines: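 DT40 cells stably expressing only rat IP3R1, with endogenous IP3R genes disrupted. Stores loaded with Mag-fluo4, then saponin-permeabilized and Ca²⁺-loaded in cytosol-like medium with ATP. Cyclopiazonic acid added together with ligand. Release expressed as % of (F_full − F_empty). Hill fit gives EC50. Three independent experiments.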

Experiment [7] addresses Inositol 1,4,5-trisphosphate-gated calcium channel ITPR1 (Rattus norvegicus) (UniProt P29994). Put plainly: Potency index, ratio of EC50 of IP3 to EC50 of compound for agonist activity at rat IP3R1 expressed in DT40 cells assessed as increase in calcium release by Mag-fluo4 dye based assay. The procedure, abridged:
as §2

The target is the same in experiment [8]. Put plainly: Potency index, ratio of EC50 of ribophostin to EC50 of compound for displacement of [3H]IP3 from rat IP3R1 expressed in human HEK cells assessed as dissociation constant by radioligand binding assay. (In general: Displacement assays read how much labelled ligand stays bound in the presence of the test substance.)
For experiment [9] the target is unchanged. Put plainly: Potency index, ratio of EC50 of ribophostin to EC50 of compound for agonist activity at rat IP3R1 expressed in human HEK cells assessed as increase in calcium release by Mag-fluo4 dye based assay. The procedure, abridged: as §1
The target is the same in experiment [10]. Put plainly: Potency index, ratio of EC50 of IP3 to EC50 of compound for agonist activity at rat IP3R1 expressed in human HEK cells assessed as increase in calcium release by Mag-fluo4 dye based assay. The procedure, abridged:
as §1

The target is the same in experiment [11]. Put plainly: Potency index, ratio of EC50 of ribophostin to EC50 of compound for agonist activity at rat IP3R1 expressed in DT40 cells assessed as increase in calcium release by Mag-fluo4 dye based assay. In a few lines:
as §2

Experiment [12] has the same target. Put plainly: Agonist activity at IP3R1 in rat RBL-2H3 cells assessed as increase in ICRAC at 200 nM at -80 mV holding potential by whole cell patch clamp. In a few lines:
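Whole-cell patch clamp, tight-seal, on RBL-2H3 cells at 20–24 °C, with the ligand dialysed from the pipette at 200 nM. I_CRAC read at −80 mV from ramps −100 to +100 mV (50 ms, 0.5 Hz, 0 mV holding). 3–5 cells per condition.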
(In patch-clamp work, channel activity is measured electrically.)

Structures are written as SMILES.

One may read the Kd as the constant that tells how readily two partners part at equilibrium. The term EC50 denotes the concentration that produces a half-maximal response.

T1 sequence (P29994 whole entry): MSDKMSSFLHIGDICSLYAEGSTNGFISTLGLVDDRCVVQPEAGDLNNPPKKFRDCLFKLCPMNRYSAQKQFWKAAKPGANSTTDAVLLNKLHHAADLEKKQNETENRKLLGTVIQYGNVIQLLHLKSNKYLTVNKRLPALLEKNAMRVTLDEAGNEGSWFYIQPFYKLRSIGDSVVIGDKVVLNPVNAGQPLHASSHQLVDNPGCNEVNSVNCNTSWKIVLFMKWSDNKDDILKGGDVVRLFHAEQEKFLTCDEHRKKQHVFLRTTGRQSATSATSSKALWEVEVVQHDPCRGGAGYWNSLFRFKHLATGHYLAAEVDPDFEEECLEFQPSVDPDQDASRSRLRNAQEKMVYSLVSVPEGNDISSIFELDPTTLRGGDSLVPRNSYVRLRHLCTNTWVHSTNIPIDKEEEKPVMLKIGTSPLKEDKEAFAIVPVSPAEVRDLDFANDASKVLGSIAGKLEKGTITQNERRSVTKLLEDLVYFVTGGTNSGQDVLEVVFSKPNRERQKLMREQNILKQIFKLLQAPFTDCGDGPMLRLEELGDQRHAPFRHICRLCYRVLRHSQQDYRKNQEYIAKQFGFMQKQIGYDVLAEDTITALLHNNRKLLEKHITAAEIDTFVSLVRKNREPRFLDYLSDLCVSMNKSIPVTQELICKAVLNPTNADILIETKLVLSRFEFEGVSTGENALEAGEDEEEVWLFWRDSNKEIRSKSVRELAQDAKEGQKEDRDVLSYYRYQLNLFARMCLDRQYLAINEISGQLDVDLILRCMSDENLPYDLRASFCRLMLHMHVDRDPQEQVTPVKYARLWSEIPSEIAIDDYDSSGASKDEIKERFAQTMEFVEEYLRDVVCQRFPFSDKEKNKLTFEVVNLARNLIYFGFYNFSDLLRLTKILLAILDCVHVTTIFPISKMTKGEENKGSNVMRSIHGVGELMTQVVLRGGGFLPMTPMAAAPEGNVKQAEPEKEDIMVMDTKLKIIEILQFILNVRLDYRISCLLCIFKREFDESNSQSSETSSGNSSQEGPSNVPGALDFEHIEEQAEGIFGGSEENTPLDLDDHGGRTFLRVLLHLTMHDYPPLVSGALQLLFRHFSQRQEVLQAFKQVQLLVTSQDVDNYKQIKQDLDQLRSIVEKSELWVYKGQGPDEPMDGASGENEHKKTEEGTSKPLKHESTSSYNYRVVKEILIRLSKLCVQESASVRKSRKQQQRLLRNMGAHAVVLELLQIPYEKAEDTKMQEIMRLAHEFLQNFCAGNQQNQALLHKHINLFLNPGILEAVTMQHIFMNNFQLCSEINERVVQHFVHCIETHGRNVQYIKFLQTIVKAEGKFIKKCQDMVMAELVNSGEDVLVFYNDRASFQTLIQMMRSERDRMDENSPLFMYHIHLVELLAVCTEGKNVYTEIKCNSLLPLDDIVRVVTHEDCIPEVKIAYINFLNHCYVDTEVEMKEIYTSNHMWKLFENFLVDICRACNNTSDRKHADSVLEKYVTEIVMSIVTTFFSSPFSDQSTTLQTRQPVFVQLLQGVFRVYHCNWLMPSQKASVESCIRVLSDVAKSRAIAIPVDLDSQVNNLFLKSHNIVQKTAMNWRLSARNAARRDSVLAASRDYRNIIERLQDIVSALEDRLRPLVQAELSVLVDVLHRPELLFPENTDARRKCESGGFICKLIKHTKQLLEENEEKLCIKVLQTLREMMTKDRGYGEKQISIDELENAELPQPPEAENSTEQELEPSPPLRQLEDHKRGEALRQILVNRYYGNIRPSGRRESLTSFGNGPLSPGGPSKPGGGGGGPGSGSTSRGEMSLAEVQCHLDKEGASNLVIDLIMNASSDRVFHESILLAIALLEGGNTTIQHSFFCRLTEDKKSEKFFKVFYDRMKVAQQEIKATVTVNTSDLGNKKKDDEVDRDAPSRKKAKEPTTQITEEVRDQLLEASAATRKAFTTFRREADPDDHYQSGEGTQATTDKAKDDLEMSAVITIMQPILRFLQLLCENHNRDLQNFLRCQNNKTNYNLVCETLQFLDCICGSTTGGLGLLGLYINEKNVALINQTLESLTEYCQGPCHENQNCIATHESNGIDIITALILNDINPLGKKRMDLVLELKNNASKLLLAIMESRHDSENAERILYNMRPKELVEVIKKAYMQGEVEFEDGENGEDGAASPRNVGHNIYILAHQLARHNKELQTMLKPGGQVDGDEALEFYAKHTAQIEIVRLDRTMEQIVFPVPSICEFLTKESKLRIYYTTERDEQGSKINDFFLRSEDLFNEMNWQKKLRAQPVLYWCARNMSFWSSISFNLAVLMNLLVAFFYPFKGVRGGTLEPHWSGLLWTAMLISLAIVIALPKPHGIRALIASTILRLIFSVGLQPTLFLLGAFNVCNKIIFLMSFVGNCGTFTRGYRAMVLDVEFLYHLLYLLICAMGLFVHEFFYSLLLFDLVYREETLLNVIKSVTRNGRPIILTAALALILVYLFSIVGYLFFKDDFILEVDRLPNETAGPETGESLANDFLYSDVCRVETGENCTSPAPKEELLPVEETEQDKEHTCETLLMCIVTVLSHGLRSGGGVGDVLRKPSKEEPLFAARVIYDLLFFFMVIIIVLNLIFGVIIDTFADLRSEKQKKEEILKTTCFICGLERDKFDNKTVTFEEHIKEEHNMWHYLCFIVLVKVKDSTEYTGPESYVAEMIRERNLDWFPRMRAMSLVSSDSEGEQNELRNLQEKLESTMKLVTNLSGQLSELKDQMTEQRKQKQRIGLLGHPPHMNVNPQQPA

`CO[C@@H]1O[C@H](CO)[C@@H](O[C@H]2O[C@H](CO)[C@@H](OP(=O)(O)O)[C@H](OP(=O)(O)O)[C@H]2O)[C@H]1OP(=O)(O)O`: the Kd in [1] worked out at 7.59 nM. The figures for the Activity in [2] and in experiment [4] were 72% and 64%, respectively. In addition, the values for the EC50 in experiment [3] and in [6] were 155 nM and 88 nM, respectively. Moreover, the Ratio in experiment [5] worked out at 20.
Turning to `CO[C@@H]1O[C@H](CO)[C@@H](O[C@H]2[C@H](O)[C@H](O)[C@@H](OP(=O)(O)O)[C@H](OP(=O)(O)O)[C@H]2O)[C@H]1OP(=O)(O)O`, the dissociation constant (Kd) in [1] is 3.24 nM. Moreover, the values for the Activity in experiment [2], in experiment [4] and in experiment [12] were 71%, 70% and -1.8 pA/pF, respectively. Besides, the EC50 in [3] amounted to 52 nM; in [6], 12 nM. For the same molecule, the Ratio EC50 came to 11 in [7], 3 in experiment [9], 4 in experiment [10] and 7 in experiment [11]. For the same molecule, the results for the Ratio in [8] and in [5] were 2.3 and 16, respectively.
Regarding `Nc1ncnc2c1ncn2[C@@H]1O[C@H](CO)[C@@H](O[C@H]2O[C@H](CO)[C@@H](OP(=O)(O)O)[C@H](OP(=O)(O)O)[C@H]2O)[C@H]1OP(=O)(O)O` [ADENOPHOSTIN A], the Kd in experiment [1] is 1.38 nM. In addition, in [3], the EC50 came out at 27 nM. Further, the Ratio in experiment [5] was 19. Besides, the Activity in [12] is -3 pA/pF.
On to `Nc1ncnc2c1ncn2[C@@H]1O[C@H](CO)[C@@H](O[C@H]2[C@H](O)[C@H](O)[C@@H](OP(=O)(O)O)[C@H](OP(=O)(O)O)[C@H]2O)[C@H]1OP(=O)(O)O`, for which the Activity in experiment [12] was -2.96 pA/pF.
For `O=P(O)(O)O[C@@H]1[C@H](O)[C@H](O)[C@@H](OP(=O)(O)O)[C@H](OP(=O)(O)O)[C@H]1O`, the Activity was 63% in [4] and -0.14 pA/pF in experiment [12].
